According to ChEMBL document CHEMBL1128436, “Synthesis and biological evaluation of a new series of sterols as potential hypocholesterolemic agents” (1995):
Activity calls are given as the source filed them. The calls are words filed in the database; no cut-off is given here.

Experiments:
Mesocricetus auratus [1] = species: Mesocricetus auratus; assay: Serum cholesterol level change relative to the control value (425(58)) in hamsters at a dose of 0.2% of diet for 1 week
[2] = molecular target: Low-density lipoprotein receptor (Homo sapiens) (UniProt P01130); assay: Capability of derepressing the transcription of human Low density lipoprotein receptor promoter in the presence of 25-hydroxycholesterol in CHO cells by luciferase assay; NA= Not active within the test range 0-20 ug/mL; type: cell-based
Chain of Low-density lipoprotein receptor (Homo sapiens) (P01130 whole entry, the tested form may be a part): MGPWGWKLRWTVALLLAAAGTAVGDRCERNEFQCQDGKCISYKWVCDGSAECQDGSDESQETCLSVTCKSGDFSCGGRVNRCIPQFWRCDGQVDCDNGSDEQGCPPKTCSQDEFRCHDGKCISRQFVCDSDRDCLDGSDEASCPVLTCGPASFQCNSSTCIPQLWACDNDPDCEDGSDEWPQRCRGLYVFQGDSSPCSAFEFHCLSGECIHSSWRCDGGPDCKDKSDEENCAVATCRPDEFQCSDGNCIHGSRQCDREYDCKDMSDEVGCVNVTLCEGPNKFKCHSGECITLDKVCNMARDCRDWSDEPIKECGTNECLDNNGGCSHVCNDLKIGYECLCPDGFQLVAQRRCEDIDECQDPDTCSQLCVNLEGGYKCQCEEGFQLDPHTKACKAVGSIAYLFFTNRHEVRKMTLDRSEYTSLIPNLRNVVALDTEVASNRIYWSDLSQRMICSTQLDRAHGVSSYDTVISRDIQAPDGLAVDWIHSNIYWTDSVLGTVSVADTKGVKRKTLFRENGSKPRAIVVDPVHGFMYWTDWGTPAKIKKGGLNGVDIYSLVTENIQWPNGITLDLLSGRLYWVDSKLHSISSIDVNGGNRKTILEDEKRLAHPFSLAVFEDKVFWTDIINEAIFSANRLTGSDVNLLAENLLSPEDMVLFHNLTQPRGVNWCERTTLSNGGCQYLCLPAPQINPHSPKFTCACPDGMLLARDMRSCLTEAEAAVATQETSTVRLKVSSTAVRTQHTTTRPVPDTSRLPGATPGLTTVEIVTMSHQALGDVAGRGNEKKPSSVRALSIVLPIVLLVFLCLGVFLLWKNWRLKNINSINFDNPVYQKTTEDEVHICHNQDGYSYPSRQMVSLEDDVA
In short: (§1)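 Stably transfected CHO clone S27/B30 (LDL receptor promoter fused to firefly luciferase), grown to confluence (2-3 days, 37 °C, 5% CO2). Then 24 h in serum-free assay medium (DMEM/Ham's F-12 3:1, 0.5% bovine albumin) with 25-hydroxycholesterol 0.5 μg/mL plus compound at 0.30-20 μg/mL from ethanol stock, triplicate wells. Lysate luciferase peak light per μg protein (Coomassie). EC30 = concentration giving 30% rise over control. MA = % specific induction at 20 μg/mL.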

Cricetinae gen. sp. [3] = assay: Total serum cholesterol level with relative to the control value (425(58)) in hamsters at a dose of 0.2% of diet for 1 week; type: functional, Cricetulus griseus
Mesocricetus auratus [4] = species: Mesocricetus auratus; assay: Serum cholesterol level change relative to the control value (320(14)) in hamsters at a dose of 0.2% of diet for 1 week
Cricetinae gen. sp. [5] = assay: Total serum cholesterol level with relative to the control value (320(14)) in hamsters at a dose of 0.2% of diet for 1 week; type: functional, Cricetulus griseus
Cricetinae gen. sp. [6] = assay: Serum cholesterol level change relative to the control value (274(23)) in hamsters at a dose of 0.2% of diet for 1 week; type: functional, Cricetulus griseus
Mesocricetus auratus [7] = species: Mesocricetus auratus; assay: Serum cholesterol level change relative to the control value (333(23)) in hamsters at a dose of 0.2% of diet for 1 week
Mesocricetus auratus [8] = species: Mesocricetus auratus; assay: Serum cholesterol level change relative to the control value (306(27)) was calculated.i n hamsters at a dose of 0.2% of diet for 1 week
[9] = molecular target: Low-density lipoprotein receptor (Homo sapiens) (UniProt P01130); assay: (§2) Capability of derepressing the transcription of Low density lipoprotein receptor promoter in the presence of 25-hydroxycholesterol in CHO cells measured as maximum activity at 20 ug/mL; type: cell-based
In short: as §1

Cricetinae gen. sp. [10] = assay: Total serum cholesterol level with relative to the control value (383(13)) in hamsters at a dose of 0.2% of diet for 1 week; type: functional, Cricetulus griseus
Mesocricetus auratus [11] = species: Mesocricetus auratus; assay: Serum cholesterol level change relative to the control value (313(24)) in hamsters at a dose of 0.2% of diet for 1 week
CHO [12] = assay: In vitro [1-14C]-acetate]-cholesterol biosynthesis inhibition assay (14CACBI) in CHO cells; neg = Negative :no effect on biosynthesis of cholesterol; type: functional, cell-based; settings: Cricetulus griseus
In short: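 Confluent CHO cells in replicate 100 mm dishes were held 20 h in assay medium without 25-hydroxycholesterol, with ethanol vehicle (0.5% v/v) or compound at 20 μg/mL. [1-14C]acetate was then added (final 1 μCi/mL) for 4 h more. Cells were scraped and sonicated, lipids separated, and the cholesterol band scraped and counted by scintillation.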

Cricetinae gen. sp. [13] = assay: Total serum cholesterol level with relative to the control value (313(24)) in hamsters at a dose of 0.2% of diet for 1 week; type: functional, Cricetulus griseus
Cricetinae gen. sp. [14] = assay: Serum cholesterol level changes with relative to the control value (425(58)) in hamsters at a dose of 0.2% of diet for 1 week; type: functional, Cricetulus griseus
Mesocricetus auratus [15] = species: Mesocricetus auratus; assay: Serum cholesterol level change relative to the control value (366(24)) in hamsters at a dose of 0.2% of diet for 1 week
Cricetinae gen. sp. [16] = assay: Total serum cholesterol level with relative to the control value (333(23)) in hamsters at a dose of 0.2% of diet for 1 week; type: functional, Cricetulus griseus
[17] = molecular target: Low-density lipoprotein receptor (Homo sapiens) (UniProt P01130); assay: Capability of derepressing the transcription of human Low density lipoprotein receptor promoter in the presence of 25-hydroxycholesterol in CHO cells by luciferase assay; type: cell-based
In short: as §1

Cricetinae gen. sp. [18] = assay: Total serum cholesterol level with relative to the control value (274(23)) in hamsters at a dose of 0.2% of diet for 1 week; type: functional, Cricetulus griseus
Cricetinae gen. sp. [19] = assay: Total serum cholesterol level with relative to the control value (366(24)) in hamsters at a dose of 0.2% of diet for 1 week; type: functional, Cricetulus griseus
Mesocricetus auratus [20] = species: Mesocricetus auratus; assay: Serum cholesterol level change relative to the control value (383(13)) in hamsters at a dose of 0.2% of diet for 1 week
CHO [21] = assay: Capability of derepressing the transcription of SV40 promoter in CHO cells by luciferase assay; NA= Not active within the test range 0-20 ug/mL; type: functional, cell-based; settings: Cricetulus griseus
In short: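 Counter-screen in CHO clone SV40/LN9, with luciferase driven by the SV40 promoter. Confluent monolayers were given compound at 0.30-20 μg/mL for 24 h in serum-free albumin assay medium, triplicate wells. Lysates were read for luciferase peak luminescence, normalized to lysate protein.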

Cricetinae gen. sp. [22] = assay: Total serum cholesterol level with relative to the control value (306(27) in hamsters at a dose of 0.2% of diet for 1 week; type: functional, Cricetulus griseus
Mesocricetus auratus [23] = species: Mesocricetus auratus; assay: Serum cholesterol level change relative to the control value (306(27)) in hamsters at a dose of 0.2% of diet for 1 week
Mesocricetus auratus [24] = species: Mesocricetus auratus; assay: Serum cholesterol level change relative to the control value [383(13)] in hamsters at a dose of 0.2% of diet for 1 week
Cricetinae gen. sp. [25] = assay: Total serum cholesterol level with relative to the control value [383(13)] in hamsters at a dose of 0.2% of diet for 1 week; type: functional, Cricetulus griseus
Mesocricetus auratus [26] = species: Mesocricetus auratus; assay: Serum cholesterol level changes with relative to the control value (313(24)) in hamsters at a dose of 0.2% of diet for 1 week
[27] = molecular target: Low-density lipoprotein receptor (Homo sapiens) (UniProt P01130); assay: Luciferase activity (LDLR/Luc) expressed as light units/microg assayed in LMB the percentage specific light induction of agent over the control at concentration of 20 ug/mL was determined in vitro.
In short: as §1

Mesocricetus auratus [28] = species: Mesocricetus auratus; assay: Serum cholesterol level changes with relative to the control value (333(23)) in hamsters at a dose of 0.2% of diet for 1 week
[29] = molecular target: Low-density lipoprotein receptor (Homo sapiens) (UniProt P01130); assay: as §2; type: functional, cell-based
In short: as §1

Cricetinae gen. sp. [30] = assay: Serum cholesterol level change relative to the control value [320(14)] in hamsters at a dose of 0.2% of diet for 1 week; type: functional, Cricetulus griseus
Cricetinae gen. sp. [31] = assay: Total serum cholesterol level with relative to the control value [320(14)] in hamsters at a dose of 0.2% of diet for 1 week; type: functional, Cricetulus griseus
Cricetinae gen. sp. [32] = assay: Total serum cholesterol level relative to the control value (274(23)) in hamsters at a dose of 0.2% of diet for 1 week; type: functional, Cricetulus griseus
Cricetinae gen. sp. [33] = assay: Total serum cholesterol level with relative to the control value [306(27)] in hamsters at a dose of 0.2% of diet for 1 week; type: functional, Cricetulus griseus
Mesocricetus auratus [34] = species: Mesocricetus auratus; assay: Serum cholesterol level change relative to the control value [306(27)] in hamsters at a dose of 0.2% of diet for 1 week

CC(C)CCC[C@@H](C)[C@H]1CC[C@H]2[C@@H]3CCC4[C@H](C/C=C\Cl)[C@H](O)CC[C@]4(C)[C@H]3CC[C@]12C (some centres not stated)
Relative change (Mesocricetus auratus [1]): -26%
EC30 [2]: inactive
Total cholesterol (Cricetinae gen. sp. [3]): 316 mg/dL

C=CC[C@H]1C2CC[C@H]3[C@@H]4CC[C@H]([C@H](C)CCCC(C)C)[C@@]4(C)CC[C@@H]3[C@@]2(C)CC[C@H]1O (some centres not stated)
Relative change (Mesocricetus auratus [4]): -47%
Total cholesterol (Cricetinae gen. sp. [5]): 168 mg/dL
Relative change (Cricetinae gen. sp. [6]): -31%
Relative change (Mesocricetus auratus [7]): -40%
Relative change (Mesocricetus auratus [8]): -51%
MA [9]: 127%
Total cholesterol (Cricetinae gen. sp. [10]): 197 mg/dL
Relative change (Mesocricetus auratus [11]): -47%
Activity (CHO [12]): Negative
Total cholesterol (Cricetinae gen. sp. [13]): 167 mg/dL
Relative change (Cricetinae gen. sp. [14]): -50%
Relative change (Mesocricetus auratus [15]): -53%
Total cholesterol (Cricetinae gen. sp. [3]): 213 mg/dL
Total cholesterol (Cricetinae gen. sp. [16]): 199 mg/dL
EC30 [17]: 2.9 µM
Total cholesterol (Cricetinae gen. sp. [18]): 188 mg/dL
Total cholesterol (Cricetinae gen. sp. [19]): 174 mg/dL
Relative change (Mesocricetus auratus [20]): -49%
Activity (CHO [21]): inactive
Total cholesterol (Cricetinae gen. sp. [22]): 151 mg/dL

C=CC[C@H]1C2=CCC3C(CC[C@@]4(C)C3CC[C@@H]4[C@H](C)CCCC(C)C)[C@@]2(C)CC[C@H]1O (some centres not stated)
MA [9]: 96%
Activity (CHO [12]): Negative
EC30 [17]: 3.5 µM
Relative change (Mesocricetus auratus [23]): -47%
Activity (CHO [21]): inactive
Total cholesterol (Cricetinae gen. sp. [22]): 163 mg/dL

CC(C)CCC[C@@H](C)[C@H]1CC[C@H]2[C@@H]3CCC4[C@H](Cc5ccc(I)cc5)[C@H](O)CC[C@]4(C)[C@H]3CC[C@]12C (some centres not stated)
MA [9]: 80%
Activity (CHO [12]): Negative
Relative change (Mesocricetus auratus [24]): -37%
EC30 [17]: 2.8 µM
Total cholesterol (Cricetinae gen. sp. [25]): 240 mg/dL
Activity (CHO [21]): inactive

C/C=C/C[C@H]1C2CC[C@H]3[C@@H]4CC[C@H]([C@H](C)CCCC(C)C)[C@@]4(C)CC[C@@H]3[C@@]2(C)CC[C@H]1O (some centres not stated)
Relative change (Mesocricetus auratus [26]): -33%
Activity (CHO [12]): Negative
Total cholesterol (Cricetinae gen. sp. [13]): 210 mg/dL
MA [27]: 86%
EC30 [17]: 11 µM
Activity (CHO [21]): inactive

C=C(Cl)C[C@H]1C2CC[C@H]3[C@@H]4CC[C@H]([C@H](C)CC[C@@H](CC)C(C)C)[C@@]4(C)CC[C@@H]3[C@@]2(C)CC[C@H]1O (some centres not stated)
Relative change (Mesocricetus auratus [1]): -43%
MA [9]: 120%
Total cholesterol (Cricetinae gen. sp. [3]): 241 mg/dL
EC30 [17]: 4.2 µM
Activity (CHO [21]): inactive

C=C(Cl)C[C@H]1C2CC[C@H]3[C@@H]4CC[C@H]([C@H](C)CCCC(C)C)[C@@]4(C)CC[C@@H]3[C@@]2(C)CC[C@H]1O (some centres not stated)
MA [9]: 141%
Relative change (Mesocricetus auratus [28]): -40%
Total cholesterol (Cricetinae gen. sp. [16]): 200 mg/dL
EC30 [17]: 1.8 µM
Activity (CHO [21]): inactive

Cc1ccc(C[C@H]2C3CC[C@H]4[C@@H]5CC[C@H]([C@H](C)CCCC(C)C)[C@@]5(C)CC[C@@H]4[C@@]3(C)CC[C@H]2O)cc1 (some centres not stated)
Relative change (Mesocricetus auratus [1]): -33%
MA [29]: 45%
Total cholesterol (Cricetinae gen. sp. [3]): 283 mg/dL
EC30 [17]: 35 µM
Activity (CHO [21]): inactive

CC(C)CCC[C@@H](C)[C@H]1CC[C@H]2[C@@H]3CCC4[C@H](Cc5ccc(Br)cc5)[C@H](O)CC[C@]4(C)[C@H]3CC[C@]12C (some centres not stated)
Relative change (Cricetinae gen. sp. [6]): -42%
MA [9]: 57%
EC30 [17]: 6 µM
Total cholesterol (Cricetinae gen. sp. [18]): 160 mg/dL
Activity (CHO [21]): inactive

CC(C)CCC[C@@H](C)[C@H]1CC[C@H]2[C@@H]3CCC4[C@H](Cc5ccc(OC(F)(F)F)cc5)[C@H](O)CC[C@]4(C)[C@H]3CC[C@]12C (some centres not stated)
MA [9]: 71%
Control (Cricetinae gen. sp. [30]): -34%
Total cholesterol (Cricetinae gen. sp. [31]): 209 mg/dL
EC30 [17]: 15 µM
Activity (CHO [21]): inactive

CC(C)CCC[C@@H](C)[C@H]1CC[C@H]2[C@@H]3CC[C@H]4[C@H](Cc5ccc(F)cc5)[C@@H](O)CC[C@]4(C)[C@H]3CC[C@]12C
Relative change (Cricetinae gen. sp. [6]): 5%
Total cholesterol (Cricetinae gen. sp. [32]): 287 mg/dL

CCC[C@H]1C2CC[C@H]3[C@@H]4CC[C@H]([C@H](C)CCCC(C)C)[C@@]4(C)CC[C@@H]3[C@@]2(C)CC[C@H]1O (some centres not stated)
MA [9]: 48%
Activity (CHO [12]): Negative
EC30 [17]: 38 µM
Relative change (Mesocricetus auratus [23]): -27%
Activity (CHO [21]): inactive
Total cholesterol (Cricetinae gen. sp. [22]): 222 mg/dL

CC(C)CCC[C@@H](C)[C@H]1CC[C@H]2[C@@H]3CCC4[C@H](Cc5ccc(O)cc5)[C@H](O)CC[C@]4(C)[C@H]3CC[C@]12C (some centres not stated)
EC30 [2]: inactive
Total cholesterol (Cricetinae gen. sp. [33]): 261 mg/dL
Relative change (Mesocricetus auratus [34]): -15%
